In ChEMBL document CHEMBL4831494, “Synthesis and evaluation of FAK inhibitors with a 5-fluoro-7H-pyrrolo[2,3-d]pyrimidine scaffold as anti-hepatocellular carcinoma agents” (Eur J Med Chem, 2021):
The source made the active and inactive calls. The rule behind the calls is not given here.

Key:
[1] = MRT (0 to infinity) in Sprague-Dawley rat at 10 mg/kg, po by LC-MS/MS analysis; type: ADME, organism-based; settings: in vivo
Procedure, shortened: (§1)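 Male SD rats, 6e8 weeks, 220 30 g, three per route (p.o. or i.v.). Compound given in DMSO/Solutol/saline (5/10/85). Centrifuged 6800 g for 6 min at 2e8 °C, frozen near −80 °C, analysed by LC-MS/MS. Mean ± SEM, n = 3.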

[2] = cells; settings: Homo sapiens, YY-8103, 48 h
[3] = Volume of distribution at steady state in Sprague-Dawley rat at 2 mg/kg, iv measured upto 24 hrs by LC-MS/MS analysis; type: ADME, organism-based; settings: in vivo; procedure, shortened: as §1
[4] = Cmax in Sprague-Dawley rat at 2 mg/kg, iv measured upto 24 hrs by LC-MS/MS analysis; type: ADME, organism-based; set-up: route intravenous, dose 2 mg/kg, time <=24; settings: in vivo; procedure, shortened: as §1
[5] = Oral bioavailability in Sprague-Dawley rat 10 mg/kg measured upto 24 hrs by LC-MS/MS analysis; type: ADME, organism-based; settings: in vivo; procedure, shortened: as §1
[6] = Upregulation of integrin beta1 phosphorylation at Thr788 residue in human HCC cells at 30 uM by KEGG analysis relative to control; type: functional
[7] = tested on: SMMC-7721; test: cells; settings: Homo sapiens, SMMC-7721, 48 h
[8] = AUC (0 to infinity) in Sprague-Dawley rat at 2 mg/kg, iv by LC-MS/MS analysis; type: ADME, organism-based; set-up: route intravenous, time infinity, dose 2 mg/kg; settings: in vivo; procedure, shortened: as §1
[9] = Tmax in Sprague-Dawley rat at 10 mg/kg, po measured upto 24 hrs by LC-MS/MS analysis; type: ADME, organism-based; settings: in vivo; procedure, shortened: as §1
[10] = AUC (0 to t) in Sprague-Dawley rat at 10 mg/kg, po measured upto 24 hrs by LC-MS/MS analysis; type: ADME, organism-based; set-up: route oral, dose 10 mg/kg, time <=24; settings: in vivo; procedure, shortened: as §1
[11] = MRT (0 to t) in Sprague-Dawley rat at 2 mg/kg, iv measured upto 24 hrs by LC-MS/MS analysis; type: ADME, organism-based; settings: in vivo; procedure, shortened: as §1
[12] = tested on: SMMC-7721; test: Antitumor activity against human […] cells xenografted in BALB/c nude mouse assessed as tumor growth inhibition at 30 mg/kg, ip administered for 19 days; type: functional; settings: SMMC-7721, ip, 456 h, time 19 day, read-out: TGI
Procedure, shortened: (§2)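 Male BALB/c nude mice, six weeks old, inoculated s.c. with 1.0 × 10⁷ SMMC7721 cells. Dosing began at mean tumour 25e35 mm³; five randomized groups, n = 8. Solvent DMSO/propylene glycol/PBS 2:5:3 (vehicle 1.0 mL/kg), all given i.p. every 3 days. Tumour size (calipers) and body weight taken before each dose. V = length × width²/2. TGI = [1 − (T−T₀)/(C−C₀)] × 100.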

[13] = target: T1, Focal adhesion kinase 1 (Homo sapiens, UniProt Q05397); test: Inhibition of FAK phosphorylation in human HCC cells assessed as reduction in PDK1 phosphorylation at 30 mg/kg by KEGG analysis
Target sequence in this assay (Q05397 2-1052 limits assumed): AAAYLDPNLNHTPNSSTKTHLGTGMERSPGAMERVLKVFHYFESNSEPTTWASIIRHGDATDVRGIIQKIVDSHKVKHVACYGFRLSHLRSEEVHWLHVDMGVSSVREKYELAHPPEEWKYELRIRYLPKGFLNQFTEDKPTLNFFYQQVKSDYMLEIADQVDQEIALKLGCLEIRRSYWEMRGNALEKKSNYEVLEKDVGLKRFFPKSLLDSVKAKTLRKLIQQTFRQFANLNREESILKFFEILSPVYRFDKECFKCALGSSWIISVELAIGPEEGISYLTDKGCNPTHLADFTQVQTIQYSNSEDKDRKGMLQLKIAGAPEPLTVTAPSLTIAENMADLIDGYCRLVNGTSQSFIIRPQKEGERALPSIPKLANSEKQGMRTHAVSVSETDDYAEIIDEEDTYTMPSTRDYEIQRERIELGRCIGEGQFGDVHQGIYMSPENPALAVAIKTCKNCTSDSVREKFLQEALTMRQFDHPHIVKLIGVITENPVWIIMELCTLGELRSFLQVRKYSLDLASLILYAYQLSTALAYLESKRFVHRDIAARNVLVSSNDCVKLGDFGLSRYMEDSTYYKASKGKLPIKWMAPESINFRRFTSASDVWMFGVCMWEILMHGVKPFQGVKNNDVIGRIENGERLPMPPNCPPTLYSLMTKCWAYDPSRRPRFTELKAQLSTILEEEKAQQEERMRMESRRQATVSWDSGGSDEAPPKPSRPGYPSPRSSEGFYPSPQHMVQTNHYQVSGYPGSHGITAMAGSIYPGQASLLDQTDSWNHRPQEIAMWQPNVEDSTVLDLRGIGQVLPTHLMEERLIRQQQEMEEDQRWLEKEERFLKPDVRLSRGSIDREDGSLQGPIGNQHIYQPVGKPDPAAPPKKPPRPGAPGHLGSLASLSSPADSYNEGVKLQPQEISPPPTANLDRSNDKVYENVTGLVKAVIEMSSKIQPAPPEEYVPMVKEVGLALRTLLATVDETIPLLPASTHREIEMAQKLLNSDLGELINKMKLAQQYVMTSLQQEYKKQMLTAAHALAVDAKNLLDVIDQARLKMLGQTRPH

[14] = target: T1, Focal adhesion kinase 1; test: Inhibition of FAK phosphorylation in human HCC cells assessed as upregulation of FOXO phosphorylation at 30 uM by KEGG analysis; type: cell-based
Target sequence in this assay (Q05397 2-1052 limits assumed): as above

[15] = AUC (0 to infinity) in Sprague-Dawley rat at 10 mg/kg, po by LC-MS/MS analysis; type: ADME, organism-based; set-up: time infinity, route oral, dose 10 mg/kg; settings: in vivo; procedure, shortened: as §1
[16] = MRT (0 to t) in Sprague-Dawley rat at 10 mg/kg, po measured upto 24 hrs by LC-MS/MS analysis; type: ADME, organism-based; settings: in vivo; procedure, shortened: as §1
[17] = tested on: SMMC-7721; test: Antitumor activity against human […] cells xenografted in BALB/c nude mouse assessed as tumor size at 10 mg/kg, ip administered for 19 days (reference value: 600.8 mm3); type: functional; settings: time 19 day; procedure, shortened: as §2
[18] = target: T1, Focal adhesion kinase 1; test: Inhibition of FAK phosphorylation in human HCC cells assessed as reduction in NFkappaB phosphorylation at 30 mg/kg by KEGG analysis
Target sequence in this assay (Q05397 2-1052 limits assumed): as above

[19] = Tmax in Sprague-Dawley rat at 2 mg/kg, iv measured upto 24 hrs by LC-MS/MS analysis; type: ADME, organism-based; settings: in vivo; procedure, shortened: as §1
[20] = Half life in Sprague-Dawley rat at 10 mg/kg, po measured upto 24 hrs by LC-MS/MS analysis; type: ADME, organism-based; settings: in vivo; procedure, shortened: as §1
[21] = target: T1, Focal adhesion kinase 1; test: Inhibition of FAK phosphorylation in human HCC cells at 30 mg/kg by KEGG analysis
Target sequence in this assay (Q05397 2-1052 limits assumed): as above

[22] = target: T1, Focal adhesion kinase 1; test: Inhibition of FAK phosphorylation in human HCC cells assessed as reduction in mTOR phosphorylation at 30 mg/kg by KEGG analysis
Target sequence in this assay (Q05397 2-1052 limits assumed): as above

[23] = AUC (0 to t) in Sprague-Dawley rat at 2 mg/kg, iv measured upto 24 hrs by LC-MS/MS analysis; type: ADME, organism-based; set-up: route intravenous, dose 2 mg/kg, time <=24; settings: in vivo
[24] = Half life in Sprague-Dawley rat at 2 mg/kg, iv measured upto 24 hrs by LC-MS/MS analysis; type: ADME, organism-based; settings: in vivo; procedure, shortened: as §1
[25] = MRT (0 to infinity) in Sprague-Dawley rat at 2 mg/kg, iv by LC-MS/MS analysis; type: ADME, organism-based; settings: in vivo; procedure, shortened: as §1
[26] = Cmax in Sprague-Dawley rat at 10 mg/kg, po measured upto 24 hrs by LC-MS/MS analysis; type: ADME, organism-based; set-up: route oral, dose 10 mg/kg, time <=24; settings: in vivo; procedure, shortened: as §1
[27] = Toxicity in BALB/c nude mouse assessed as animal's mortality at 10 to 30 mg/kg, ip administered for 19 days; type: organism-based; settings: in vivo, 456 h, dose 10-30 mg/kg, time 19 day
Procedure, shortened: (§3)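 Six-week-old male BALB/c nude mice bearing subcutaneous SMMC7721 xenografts (1.0 × 10⁷ cells); dosing started at mean tumor 25-35 mm³, n = 8 per group. Ip every 3 days in DMSO/propylene glycol/PBS (2:5:3); vehicle 1.0 mL/kg as negative control. Body weight weighed and deaths recorded every 3 days before each dose, through day 19.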

[28] = target: T1, Focal adhesion kinase 1; test: Inhibition of FAK (unknown origin) using Poly(Glu,Tyr) and ATP as substrate measured after 40 mins by Kinase-Glo Plus luminescence assay
Target sequence in this assay (Q05397 whole entry): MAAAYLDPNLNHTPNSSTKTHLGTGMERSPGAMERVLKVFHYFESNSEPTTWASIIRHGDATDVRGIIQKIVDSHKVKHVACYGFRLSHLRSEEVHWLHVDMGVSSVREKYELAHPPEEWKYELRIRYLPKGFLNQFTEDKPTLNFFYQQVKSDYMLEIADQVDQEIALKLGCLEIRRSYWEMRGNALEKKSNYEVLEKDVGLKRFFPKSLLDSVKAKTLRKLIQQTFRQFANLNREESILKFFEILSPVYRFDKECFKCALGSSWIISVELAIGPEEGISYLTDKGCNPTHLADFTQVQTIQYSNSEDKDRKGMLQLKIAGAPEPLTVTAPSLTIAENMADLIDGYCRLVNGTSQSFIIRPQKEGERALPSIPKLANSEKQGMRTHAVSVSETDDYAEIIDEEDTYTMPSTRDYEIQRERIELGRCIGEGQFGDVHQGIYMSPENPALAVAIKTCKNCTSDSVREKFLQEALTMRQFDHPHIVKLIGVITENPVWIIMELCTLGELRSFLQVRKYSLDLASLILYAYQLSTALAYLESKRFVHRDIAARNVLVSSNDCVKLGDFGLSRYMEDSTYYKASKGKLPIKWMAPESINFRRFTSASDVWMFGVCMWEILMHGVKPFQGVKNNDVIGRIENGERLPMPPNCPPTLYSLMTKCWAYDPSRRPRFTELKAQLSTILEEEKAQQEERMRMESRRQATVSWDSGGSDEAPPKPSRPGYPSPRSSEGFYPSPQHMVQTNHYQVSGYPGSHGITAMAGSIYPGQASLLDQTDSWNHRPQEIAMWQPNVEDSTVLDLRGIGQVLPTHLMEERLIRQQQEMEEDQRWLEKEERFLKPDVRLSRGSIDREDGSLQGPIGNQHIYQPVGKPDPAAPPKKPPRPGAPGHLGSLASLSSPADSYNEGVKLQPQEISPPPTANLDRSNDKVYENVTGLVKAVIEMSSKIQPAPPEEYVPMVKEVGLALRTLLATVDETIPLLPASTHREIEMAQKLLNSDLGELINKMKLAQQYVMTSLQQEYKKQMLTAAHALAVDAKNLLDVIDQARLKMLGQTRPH

[29] = Clearance in Sprague-Dawley rat at 2 mg/kg, iv measured upto 24 hrs by LC-MS/MS analysis; type: ADME, organism-based; settings: in vivo; procedure, shortened: as §1
[30] = Acute toxicity in Kunming mouse assessed as body weight at 5 to 200 mg/kg, ip observed for 10 days; type: organism-based; settings: in vivo, 240 h, dose 5-200 mg/kg, time 10 day
Procedure, shortened: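 Kunming mice (18-22 g), 30 animals in 5 groups of 6 (3 male, 3 female); single intraperitoneal dose of 0, 5, 10, 50 or 200 mg/kg in DMSO/propylene glycol/PBS (2/5/3). Animals observed and weighed daily for 10 days.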

[31] = target: T1, Focal adhesion kinase 1; test: Inhibition of FAK phosphorylation in human HCC cells assessed as reduction in Akt phosphorylation at 30 mg/kg by KEGG analysis
Target sequence in this assay (Q05397 2-1052 limits assumed): as the sequence (Q05397 2-1052 limits assumed) above

[32] = tested on: SMMC-7721; test: Antitumor activity against human […] cells xenografted in BALB/c nude mouse assessed as tumor size at 30 mg/kg, ip administered for 19 days (reference value: 600.8 mm3); type: functional; settings: time 19 day; procedure, shortened: as §2
[33] = Toxicity in BALB/c nude mouse assessed as effect on body weight at 10 to 30 mg/kg, ip administered for 19 days; type: organism-based; settings: in vivo, 456 h, dose 10-30 mg/kg, time 19 day; procedure, shortened: as §3

`CNC(=O)c1ccccc1Nc1nc(Nc2cccc(NC(C)=O)c2)nc2[nH]cc(F)c12` gave an MRT inf [1] of 6.62 h, an IC50 [2] of 2390 nM and a Vdss [3] of 1.8426 L/kg. The Cmax [4] was 5020 ng/mL, the bioavailability [5] was 0.83% and the “fold change (FC)” value [6] was 2.82. The IC50 [7] was 10100 nM, the AUC(0-inf) [8] was 2300 ng·h/mL and the Tmax [9] was 4.67 h. For the same compound, the AUC(0-t) at 24 h [10] was 95.5 ng·h/mL, the MRT last at 24 h [11] was 0.51 h and the inhibition in vivo at 30 mg/kg [12] was 78.6%. The inhibition [13] was “Active”, the inhibition [14] was “Active” and the AUC(0-inf) [15] was 119 ng·h/mL. The MRT last at 24 h [16] was 4.54 h, the Activity [17] was 348.3 mm3 and the inhibition [18] was “Active”. The Tmax [19] was 4.8 min, the half-life [20] was 3.65 h and the inhibition [21] was “Active”. For the same compound, the inhibition [22] was “Active”, the AUC(0-t) at 24 h [23] was 2300 ng·h/mL and the half-life [24] was 1.46 h. The MRT [25] was 0.53 h, the Cmax [26] was 15.4 ng/mL and the Activity [27] was “Non-Toxic”. The IC50 [28] was 12 nM, the CL [29] was 14.49 mL/min/kg and the Activity [30] was “Non-Toxic”. The inhibition [31] was “Active”, the Activity [32] was 153.5 mm3 and the Activity [33] was “Non-Toxic”.
